Experimental data reported in ChEMBL document CHEMBL1128473, “[(Biaryloxy)alkyl]isoxazoles: picornavirus inhibitors” (J Med Chem, 1995).
Converted amounts (≈) assume the structure as drawn.

Assays:
[1] = system: Human rhinovirus sp.; experiment: Concentration inhibiting 50% of the serotypes tested to 50% of the viral concentration of untreated controls following 72 hr of exposure; format: functional
How it was run: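 Tissue culture infectious dose (TCID50) assay against a panel of 10 human rhinovirus serotypes. For each serotype, the viral concentration was compared with untreated controls after 72 h of compound exposure. MIC50 is the compound concentration at which half of the serotypes tested are reduced to 50% of the untreated-control viral concentration.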

[2] = Metabolic stability expressed as half life values was monitored in vitro liver microsomal assay.; format: ADME, Microsome; settings: liver microsomes

Row | Compound | MIC50 [1] | half-life [2]
1 | Cc1cc(CCCOc2c(C)cc(-c3ccc(O)cc3)cc2C)on1 | 0.77 µM (≈ 0.26 µg/mL) | 
2 | Cc1cc(CCCOc2c(C)cc(-c3cccc([N+](=O)[O-])c3)cc2C)on1 | 0.35 µM (≈ 0.128 µg/mL) | 

These reach a lower MIC50 [1]. Values come first.

Row | MIC50 [1] | half-life [2] | Compound
3 | 0.27 µM (≈ 0.0961 µg/mL) |  | Cc1cc(CCCOc2c(C)cc(-c3cccc(Cl)c3)cc2C)on1
4 | 0.12 µM (≈ 0.0427 µg/mL) |  | Cc1cc(CCCOc2c(C)cc(-c3ccc(Cl)cc3)cc2C)on1
5 | 0.12 µM (≈ 0.0403 µg/mL) | > 3.33 h | Cc1ccc(-c2cc(C)c(OCCCc3cc(C)no3)c(C)c2)cc1
